Experimental data from ChEMBL document CHEMBL3259598, “Lignan dicarboxylates and terpenoids from the flower buds of Cananga odorata and their inhibitory effects on melanogenesis” (J Nat Prod, 2014).

How the values were obtained:
[1] = Inhibition of melanogenesis in mouse B16-4A5 cells at 1 uM after 72 hrs by spectrophotometry relative to control; assay type: functional; conditions: B16-4A5, 72 h
Summary of the method: (§1)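 Murine B16 melanoma 4A5 cells seeded at 2.0 × 10^4 cells/well in 24-well plates and cultured 24 h, then given test compound (DMSO, final 0.1%) plus 1 mM theophylline for 72 h. Cells trypsinized, washed and lysed in 1 M NaOH at 80 °C for 30 min; lysate absorbance read at 405 nm. Inhibition is corrected for cell viability, mean ± SEM (n = 4); IC50 determined graphically.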

[2] = Inhibition of melanogenesis in mouse B16-4A5 cells at 3 uM after 72 hrs by spectrophotometry relative to control; assay type: functional; conditions: B16-4A5, 72 h; summary of the method: as §1
[3] = Inhibition of melanogenesis in mouse B16-4A5 cells at 10 uM after 72 hrs by spectrophotometry relative to control; assay type: functional; conditions: B16-4A5, 72 h; summary of the method: as §1
[4] = Inhibition of melanogenesis in mouse B16-4A5 cells at 30 uM after 72 hrs by spectrophotometry relative to control; assay type: functional; conditions: B16-4A5, 72 h; summary of the method: as §1
[5] = Inhibition of melanogenesis in mouse B16-4A5 cells at 100 uM after 72 hrs by spectrophotometry relative to control; assay type: functional; conditions: B16-4A5, 72 h; summary of the method: as §1
[6] = Inhibition of melanogenesis in mouse B16-4A5 cells after 72 hrs by spectrophotometry relative to control; assay type: functional, cell-based; summary of the method: as §1
[7] = Cytotoxicity against mouse B16-4A5 cells assessed as viable cells at 30 uM after 72 hrs by WST-8 assay; assay type: cell-based; conditions: read-out: Activity
Summary of the method: (§2)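 B16 melanoma 4A5 cells (DMEM, 4.5 g/L glucose, 10% FBS, 37 °C, 5% CO2) seeded at 5.0 × 10^4 cells/well in 96-well plates, grown 24 h, then exposed to test compound (DMSO, final 0.1%) for 70 h. After a PBS wash, cells were given DMEM plus WST-8 for 2 h more. Formazan read at 450 nm (reference 655 nm).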

[8] = Inhibition of melanogenesis in mouse B16-4A5 cells at 300 uM after 72 hrs by spectrophotometry relative to control; assay type: functional; conditions: B16-4A5, 72 h
Summary of the method: (§3)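 B16 melanoma 4A5 cells were grown in DMEM (4.5 g/L glucose) with 10% FBS and penicillin/streptomycin at 37 °C, 5% CO2, then seeded at 2.0 × 10^4 cells/well. After 24 h, compound (DMSO stock, 0.1% DMSO final) was added with 1 mM theophylline for 72 h. Cells were trypsinized, washed, lysed in 1 M NaOH (80 °C, 30 min) and read at 405 nm. Inhibition was corrected for WST-8 viability; mean ± SEM, n = 4.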

[9] = Inhibition of melanogenesis in mouse B16-4A5 cells at 1000 uM after 72 hrs by spectrophotometry relative to control; assay type: functional; conditions: B16-4A5, 72 h; summary of the method: as §3
[10] = Cytotoxicity against mouse B16-4A5 cells assessed as viable cells at 10 uM after 72 hrs by WST-8 assay; assay type: cell-based; conditions: read-out: Activity; summary of the method: as §2
[11] = Mus musculus, B16-4A5, 72 h, read-out: IC50

Row | Structure (SMILES) | IC50 [6] [µM] | IC50 [6, 11] [µM] | inhibition at 1 µM [1] [%] | inhibition at 3 µM [2] [%] | inhibition at 10 µM [3] [%] | inhibition at 30 µM [4] [%] | inhibition at 100 µM [5] [%] | viability at 72 h, 30 µM [7] [%] | inhibition at 300 µM [8] [%] | inhibition at 1000 µM [9] [%] | viability at 72 h, 10 µM [10] [%]
1 | CC(C)[C@@H]1CC[C@@](C)(O)[C@H]2CCC(C=O)=C[C@@H]12 | 26.2 | – | 19.2 | 29.9 | 35.8 | 50.8 | 66.3 | > 80.3 | – | – | –
2 | CC(C)[C@H]1CC[C@]2(C)C(=O)CCC(C=O)=C[C@@H]12 | 2.5 | – | 45.5 | 50.3 | 57.6 | 68.5 | 80.6 | > 95.2 | – | – | –
3 | CC(C)[C@@H]1CC[C@@](C)(O)[C@@H]2CCC(C=O)=C[C@H]21 | 5.1 | – | 25 | 45.5 | 64 | 65.9 | 48.8 | > 80.3 | – | – | –
4 | OC[C@H]1CC[C@](CO)(CCO[C@@H]2O[C@H](CO)[C@@H](O)[C@H](O)[C@H]2O)[C@@H](O)C1 | – | – | 16.1 | 17.9 | 15.3 | -2.5 | -9.4 | > 80.3 | – | – | –
5 | OC[C@H]1O[C@@H](Oc2ccc(O)cc2)[C@H](O)[C@@H](O)[C@@H]1O [ARBUTIN] | – | 174 | – | – | 10.6 | 20.4 | 38.1 | – | 61.5 | 83.7 | –
6 | C=C1/C=C/[C@H](C(C)C)CCC(=C)[C@H](O)CC1 | 17.3 | – | 28.9 | 30.5 | 40.6 | 61.2 | 62.2 | > 95.2 | – | – | –
7 | COC(=O)C(=C/c1ccc(OC)cc1)/C(=C\c1ccc(OC)c(OC)c1)C(=O)OC | – | – | 49 | 48.4 | 43.6 | 35.9 | 11.5 | > 74.5 | – | – | –
8 | CC(C)[C@@H]1CC[C@@]2(C)[C@H](O)CCC(C=O)=C[C@@H]12 [APHANAMOL II] | > 100 | – | 37.6 | 34.3 | 32.9 | 28.3 | 42.1 | > 74.5 | – | – | –
9 | O=C[C@]1(CCO[C@@H]2O[C@H](CO)[C@@H](O)[C@H](O)[C@H]2O)CC[C@H](COC(=O)C(=C/c2ccc(O)cc2)/C(=C\c2ccc(O)c(O)c2)C(=O)OC[C@H]2CC[C@](C=O)(CCO[C@@H]3O[C@H](CO)[C@@H](O)[C@H](O)[C@H]3O)[C@@H](O)C2)C[C@@H]1O | – | – | 8.1 | 18 | 18.4 | 24.2 | 29.8 | > 95.2 | – | – | –
10 | CC(C)[C@H]1CC[C@]2(C)[C@@H](O)CCC(C=O)=C[C@@H]12 | 57.5 | – | -4.4 | 9.2 | 14.7 | 37.7 | 58.8 | > 80.3 | – | – | –
11 | OCC[C@@]1(CO)CC[C@H](CO)C[C@@H]1O | – | 2 | 45 | 55.1 | 55.9 | 51.6 | 25.6 | > 95.2 | – | – | –
12 | C=C1CC[C@@H](O)[C@]2(C)CC[C@@H](C(C)C)[C@H](O)[C@@H]12 | 8.4 | – | 42.3 | 39.7 | 53.8 | 54.7 | 59.2 | > 74.5 | – | – | –
13 | COc1ccc(/C=C(C(=O)OC[C@H]2CC[C@](CO)(CCO)[C@@H](O)C2)\C(=C/c2ccc(OC)c(OC)c2)C(=O)OC[C@H]2CC[C@](CO)(CCO)[C@@H](O)C2)cc1 | – | – | 34.4 | 24.1 | 8.1 | -19.9 | -15.7 | 68.8 | – | – | 82

More lines, main results first:

Row | IC50 [6] [µM] | IC50 [6, 11] [µM] | Structure (SMILES) | inhibition at 1 µM [1] [%] | inhibition at 3 µM [2] [%] | inhibition at 10 µM [3] [%] | inhibition at 30 µM [4] [%] | inhibition at 100 µM [5] [%] | viability at 72 h, 30 µM [7] [%] | inhibition at 300 µM [8] [%] | inhibition at 1000 µM [9] [%] | viability at 72 h, 10 µM [10] [%]
14 | > 100 | – | O=C[C@]1(/C=C\O[C@@H]2O[C@H](CO)[C@@H](O)[C@H](O)[C@H]2O)CC[C@H](COC(=O)/C=C/c2ccc(O)c(O)c2)C[C@@H]1O | -3.8 | -8.5 | 9.3 | 11.4 | 12.2 | > 95.2 | – | – | –
15 | > 100 | – | O=C[C@]1(/C=C\O[C@@H]2O[C@H](CO)[C@@H](O)[C@H](O)[C@H]2O)CC[C@H](COC(=O)C2=Cc3ccc(O)c(O)c3[C@@H](c3ccc(O)cc3)[C@@H]2C(=O)OC[C@H]2CC[C@](C=O)(/C=C\O[C@@H]3O[C@H](CO)[C@@H](O)[C@H](O)[C@H]3O)[C@@H](O)C2)C[C@@H]1O | 12.8 | 14.9 | 9.4 | 8.4 | -27.9 | > 80.3 | – | – | –
16 | 3.6 | – | CO[C@@H]1C[C@]2(CC[C@H](COC(=O)/C=C/c3ccc(O)c(O)c3)C[C@@H]2O)[C@@H](OC)O1 | 34.7 | 42.8 | 65.2 | 62.8 | 66.8 | > 95.2 | – | – | –
17 | > 100 | – | O=C[C@]1(/C=C\O[C@@H]2O[C@H](CO)[C@@H](O)[C@H](O)[C@H]2O)CC[C@H](COC(=O)C2=Cc3cc(O)c(O)cc3[C@@H](c3ccc(O)cc3)[C@@H]2C(=O)OC[C@H]2CC[C@](C=O)(/C=C\O[C@@H]3O[C@H](CO)[C@@H](O)[C@H](O)[C@H]3O)[C@@H](O)C2)C[C@@H]1O | 9.2 | 8.7 | 3.6 | 2.9 | 8.7 | > 80.3 | – | – | –
18 | > 100 | – | O=C(OC[C@H]1CC[C@](CO)(CCO[C@@H]2O[C@H](CO)[C@@H](O)[C@H](O)[C@H]2O)[C@@H](O)C1)C(=C/c1ccc(O)cc1)/C(=C\c1ccc(O)c(O)c1)C(=O)OC[C@H]1CC[C@](CO)(CCO[C@@H]2O[C@H](CO)[C@@H](O)[C@H](O)[C@H]2O)[C@@H](O)C1 | 22.3 | 27.2 | 27.3 | 32.3 | 25.3 | > 80.3 | – | – | –
19 | > 100 | – | O=C[C@]1(/C=C\O[C@@H]2O[C@H](CO)[C@@H](O)[C@H](O)[C@H]2O)CC[C@H](COC(=O)C(=C/c2ccc(O)cc2)/C(=C\c2ccc(O)c(O)c2)C(=O)OC[C@H]2CC[C@](C=O)(/C=C\O[C@@H]3O[C@H](CO)[C@@H](O)[C@H](O)[C@H]3O)[C@@H](O)C2)C[C@@H]1O | 28.6 | 30.2 | 31.8 | 34.8 | 16.7 | > 95.2 | – | – | –
20 | – | 5 | O=C(OC[C@H]1CC[C@](CO)(CCO)[C@@H](O)C1)C(=C/c1ccc(O)cc1)/C(=C\c1ccc(O)c(O)c1)C(=O)OC[C@H]1CC[C@](CO)(CCO)[C@@H](O)C1 | 36.1 | 45 | 59 | 49.8 | 44.2 | > 95.2 | – | – | –
21 | 19.3 | – | CO[C@H]1C[C@]2(CC[C@H](COC(=O)/C=C/c3ccc(O)c(O)c3)C[C@@H]2O)[C@H](OC)O1 | 13.5 | 16.9 | 36.4 | 60 | 81.2 | > 80.3 | – | – | –
22 | – | 3 | CC1(C)C[C@H](OC(=O)c2ccccc2)[C@@]23CC[C@@H](O)[C@@](C)(CC[C@H]12)C3 | 45.3 | 40.2 | 66.7 | – | – | 7.9 | – | – | 75.9
